Legend:
[1] = molecular target: T1, Estrogen receptor (Homo sapiens, UniProt P03372); assay: Binding affinity to ERalpha by fluorescence polarization assay
T1 sequence (P03372 whole entry): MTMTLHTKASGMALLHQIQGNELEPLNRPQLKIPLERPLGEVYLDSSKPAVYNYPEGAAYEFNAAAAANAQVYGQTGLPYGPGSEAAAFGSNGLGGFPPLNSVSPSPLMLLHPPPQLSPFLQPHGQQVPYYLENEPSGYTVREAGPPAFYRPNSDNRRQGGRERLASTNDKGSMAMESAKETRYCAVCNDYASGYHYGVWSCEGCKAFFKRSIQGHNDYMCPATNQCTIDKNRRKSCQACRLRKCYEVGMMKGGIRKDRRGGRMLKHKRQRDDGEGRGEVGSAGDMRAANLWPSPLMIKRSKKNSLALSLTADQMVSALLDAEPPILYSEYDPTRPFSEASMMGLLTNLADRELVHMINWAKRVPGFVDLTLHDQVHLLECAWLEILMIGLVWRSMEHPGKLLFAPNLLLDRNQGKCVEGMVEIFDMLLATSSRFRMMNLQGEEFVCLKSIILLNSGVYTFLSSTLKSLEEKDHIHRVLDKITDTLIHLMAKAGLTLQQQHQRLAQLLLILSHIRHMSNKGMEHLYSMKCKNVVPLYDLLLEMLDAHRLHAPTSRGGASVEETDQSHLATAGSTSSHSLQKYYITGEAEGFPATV
Method in brief: (§1)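 Fluorescence polarization competition of test compound against a fluorescently labelled ligand for binding to full-length receptor or its ligand-binding domain.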

[2] = system: Rattus norvegicus; assay: Antiinflammatory activity against carrageenan-induced paw edema Sprague-Dawley rat model assessed as inhibition of hind paw swelling at 30 mg/kg, po measured after 5 hrs post carrageenan challenge; assay type: functional
Method in brief: (§2)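 Male SD rats, fasted overnight plus up to 6 h more. Baseline hind paw volume taken by water plethysmometer. A single oral dose was given in a biologically acceptable medium. 2 h later, under anaesthesia, 1% carrageenan in PBS was injected subcutaneously into both hind paws. Volume was read 3 h post challenge, and swelling was taken as post-challenge minus baseline.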

[3] = system: Rattus norvegicus; assay: Antiinflammatory activity in po dosed carrageenan-induced paw edema Sprague-Dawley rat model assessed as inhibition of hind paw swelling after 5 hrs post carrageenan challenge; assay type: functional; method in brief: as §2
[4] = system: Rattus norvegicus; assay: Toxicity in Sprague-Dawley rat assessed as induction of TAT activity in liver homogenates at 30 mg/kg, po after 6 hrs; assay type: organism-based; parameters: dose 30 mg/kg, route oral; details: in vivo
Method in brief: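 Male SD rats, fasted, single oral dose. Liver was biopsied 6 h postdose, snap frozen, homogenised in 150 mM KCl and centrifuged. Protein-normalised supernatants were assayed for TAT activity, read as OD at 340 nm. Values are given as % of TAT activity in prednisolone-treated (30 mg/kg) rats.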

[5] = molecular target: T2, Mineralocorticoid receptor (Homo sapiens, UniProt P08235); assay: Agonist activity at mineralocorticoid receptor in human A549 cells; assay type: functional, cell-based
T2 sequence (P08235 whole entry): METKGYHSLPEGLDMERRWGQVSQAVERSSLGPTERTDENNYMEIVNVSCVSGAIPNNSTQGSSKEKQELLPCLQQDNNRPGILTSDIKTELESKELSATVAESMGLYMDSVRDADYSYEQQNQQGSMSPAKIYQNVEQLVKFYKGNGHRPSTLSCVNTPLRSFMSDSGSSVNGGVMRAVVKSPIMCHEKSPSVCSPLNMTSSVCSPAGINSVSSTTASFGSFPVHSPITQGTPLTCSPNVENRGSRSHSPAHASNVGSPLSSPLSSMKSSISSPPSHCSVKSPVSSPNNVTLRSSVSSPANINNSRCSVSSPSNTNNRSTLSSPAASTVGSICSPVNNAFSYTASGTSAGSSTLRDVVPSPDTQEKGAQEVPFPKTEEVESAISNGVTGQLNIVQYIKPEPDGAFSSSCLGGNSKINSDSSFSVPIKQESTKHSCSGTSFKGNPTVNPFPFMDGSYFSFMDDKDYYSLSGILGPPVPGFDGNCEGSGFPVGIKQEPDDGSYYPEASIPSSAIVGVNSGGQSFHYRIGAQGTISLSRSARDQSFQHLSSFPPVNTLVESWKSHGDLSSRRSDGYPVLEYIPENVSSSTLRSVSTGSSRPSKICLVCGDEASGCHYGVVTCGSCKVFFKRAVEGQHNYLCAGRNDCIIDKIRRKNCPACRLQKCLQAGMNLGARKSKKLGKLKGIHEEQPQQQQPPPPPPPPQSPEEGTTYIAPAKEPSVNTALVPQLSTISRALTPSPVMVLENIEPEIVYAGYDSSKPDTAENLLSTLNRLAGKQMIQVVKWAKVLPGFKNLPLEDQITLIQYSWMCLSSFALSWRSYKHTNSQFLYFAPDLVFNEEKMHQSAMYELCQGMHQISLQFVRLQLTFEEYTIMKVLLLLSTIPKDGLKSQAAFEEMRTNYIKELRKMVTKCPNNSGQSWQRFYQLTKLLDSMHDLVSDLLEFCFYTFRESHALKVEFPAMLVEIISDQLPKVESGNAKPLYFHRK

[6] = system: Rattus norvegicus; assay: Toxicity in Sprague-Dawley rat assessed as increase in serum glucose level at 30 mg/kg, po after 6 hrs; assay type: organism-based; parameters: dose 30 mg/kg, route oral; details: in vivo
Method in brief: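 Male SD rats, fasted overnight plus up to 6 h, were given a single oral dose in a biologically acceptable medium. At 6 h they were euthanised with CO2, and blood was taken by intracardiac puncture. Serum glucose was measured by the hexokinase method on an automated chemistry analyzer.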

[7] = molecular target: T3, Progesterone receptor (Homo sapiens, UniProt P06401); assay: Binding affinity to progesterone receptor by fluorescence polarization assay; method in brief: as §1
T3 sequence (P06401 whole entry): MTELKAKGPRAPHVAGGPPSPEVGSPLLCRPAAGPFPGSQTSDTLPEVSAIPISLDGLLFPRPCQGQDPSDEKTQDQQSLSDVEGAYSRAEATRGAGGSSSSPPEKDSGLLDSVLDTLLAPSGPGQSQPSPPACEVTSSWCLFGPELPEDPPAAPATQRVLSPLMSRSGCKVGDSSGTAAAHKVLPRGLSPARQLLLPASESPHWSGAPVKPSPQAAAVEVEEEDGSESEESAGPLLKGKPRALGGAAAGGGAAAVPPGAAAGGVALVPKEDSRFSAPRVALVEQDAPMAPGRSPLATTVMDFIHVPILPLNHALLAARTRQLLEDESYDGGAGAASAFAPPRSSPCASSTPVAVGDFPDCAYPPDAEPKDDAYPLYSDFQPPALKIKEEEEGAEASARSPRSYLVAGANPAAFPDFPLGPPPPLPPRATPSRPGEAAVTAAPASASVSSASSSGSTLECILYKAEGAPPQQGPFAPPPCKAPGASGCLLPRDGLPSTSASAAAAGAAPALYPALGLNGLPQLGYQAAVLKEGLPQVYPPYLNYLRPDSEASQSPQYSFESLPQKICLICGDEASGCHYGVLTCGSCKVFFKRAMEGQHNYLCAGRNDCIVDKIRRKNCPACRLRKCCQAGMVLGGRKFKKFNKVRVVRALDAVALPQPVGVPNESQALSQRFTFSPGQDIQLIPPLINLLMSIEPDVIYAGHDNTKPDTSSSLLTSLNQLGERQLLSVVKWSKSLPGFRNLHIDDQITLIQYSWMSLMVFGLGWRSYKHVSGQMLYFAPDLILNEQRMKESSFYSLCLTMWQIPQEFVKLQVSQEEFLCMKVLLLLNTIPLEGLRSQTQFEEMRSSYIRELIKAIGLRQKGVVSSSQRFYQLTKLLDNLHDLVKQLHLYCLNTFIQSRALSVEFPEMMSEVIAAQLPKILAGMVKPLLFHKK

[8] = molecular target: T4, Androgen receptor (Homo sapiens, UniProt P10275); assay: Binding affinity to androgen receptor by fluorescence polarization assay; method in brief: as §1
T4 sequence (P10275 whole entry): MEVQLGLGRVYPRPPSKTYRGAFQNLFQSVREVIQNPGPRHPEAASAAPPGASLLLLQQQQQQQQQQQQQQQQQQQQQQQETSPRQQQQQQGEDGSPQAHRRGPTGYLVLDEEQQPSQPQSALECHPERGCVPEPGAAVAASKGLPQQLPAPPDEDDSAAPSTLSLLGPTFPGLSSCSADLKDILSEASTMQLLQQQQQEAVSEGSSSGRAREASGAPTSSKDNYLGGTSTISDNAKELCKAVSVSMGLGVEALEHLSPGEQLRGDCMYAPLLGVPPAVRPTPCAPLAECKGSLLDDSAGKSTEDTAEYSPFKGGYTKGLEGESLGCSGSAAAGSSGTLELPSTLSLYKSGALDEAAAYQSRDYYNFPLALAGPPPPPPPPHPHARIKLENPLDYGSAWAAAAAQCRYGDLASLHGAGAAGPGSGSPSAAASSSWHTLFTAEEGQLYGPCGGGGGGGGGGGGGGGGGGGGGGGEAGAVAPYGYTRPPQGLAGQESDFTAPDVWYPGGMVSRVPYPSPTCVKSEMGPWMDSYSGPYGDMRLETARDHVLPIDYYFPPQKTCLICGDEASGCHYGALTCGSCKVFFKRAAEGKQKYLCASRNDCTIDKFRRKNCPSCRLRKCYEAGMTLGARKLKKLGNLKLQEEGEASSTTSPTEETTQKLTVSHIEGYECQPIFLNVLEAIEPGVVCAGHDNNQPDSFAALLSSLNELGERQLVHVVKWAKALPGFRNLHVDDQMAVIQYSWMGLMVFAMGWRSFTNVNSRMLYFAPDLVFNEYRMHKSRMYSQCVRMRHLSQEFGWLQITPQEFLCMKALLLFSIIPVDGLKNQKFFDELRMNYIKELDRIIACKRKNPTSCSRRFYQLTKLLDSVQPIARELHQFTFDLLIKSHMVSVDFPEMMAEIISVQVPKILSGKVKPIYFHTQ

Ki [1] [µM] | EC50 [5] [µM] | Ki [7] [µM] | Ki [8] [µM] | Structure (SMILES) | inhibition (INH) ([2]; 30 mg/kg) [%] | inhibition in vivo at 30 mg/kg ([2]; Rattus norvegicus, Sprague-Dawley, po, 5 h) [%] | ED50 [3] [mg/kg] | Activity [4] | Activity [6]
> 5 | 0.002 |  |  | C[C@]12C=CC(=O)C=C1CC[C@@H]1[C@@H]2[C@@H](O)C[C@@]2(C)[C@H]1CC[C@]2(O)C(=O)CO [PREDNISOLONE] | 42 | 57 | 19 | Toxic | Toxic
> 50 | > 5 | 0.055 | 0.993 | CC(C)(C(=O)Nc1nncs1)[C@@H](c1ccccc1)c1ccc(O)c(F)c1 |  |  |  |  | 

From ChEMBL document CHEMBL1799968, “Dimethyl-diphenyl-propanamide derivatives as nonsteroidal dissociated glucocorticoid receptor agonists” (J Med Chem, 2010)
